Data taken from ChEMBL document CHEMBL1145247, “4-Alkyl and 4,4'-dialkyl 1,2-bis(4-chlorophenyl)pyrazolidine-3,5-dione derivatives as new inhibitors of bacterial cell wall biosynthesis” (Bioorg Med Chem Lett, 2005).
Values after ≈ are worked out from the molar mass of the structure shown.

Tests used:
Streptococcus pneumoniae [1] = test: Minimum inhibitory concentration against cell wall biosynthesis of penicillin resistant Streptococcus pneumoniae GC 1894 (PRSP); type: functional
In short: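 Broth microdilution per NCCLS M7-A3, using Mueller–Hinton broth supplemented with 5% sheep blood. Agents tested as 2-fold serial dilutions, with a final inoculum of 1–5 × 10^5 CFU/mL.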

Staphylococcus aureus [2] = test: Minimum inhibitory concentration against cell wall biosynthesis of methicillin susceptible Staphylococcus aureus GC 4543; type: functional
In short: (§1)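 Broth microdilution per NCCLS M7-A3 in Mueller–Hinton broth, aerobic. Agents tested as 2-fold serial dilutions, with a final inoculum of 1–5 × 10^5 CFU/mL. Plates incubated 18–22 h at 35 °C in ambient air. MIC read as the endpoint.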

[3] = biological target: UDP-N-acetylglucosamine 1-carboxyvinyltransferase (Escherichia coli K-12, UniProt P0A749); test: Inhibitory concentration against MurA enzyme in Escherichia coli
Chain of UDP-N-acetylglucosamine 1-carboxyvinyltransferase (P0A749 whole entry): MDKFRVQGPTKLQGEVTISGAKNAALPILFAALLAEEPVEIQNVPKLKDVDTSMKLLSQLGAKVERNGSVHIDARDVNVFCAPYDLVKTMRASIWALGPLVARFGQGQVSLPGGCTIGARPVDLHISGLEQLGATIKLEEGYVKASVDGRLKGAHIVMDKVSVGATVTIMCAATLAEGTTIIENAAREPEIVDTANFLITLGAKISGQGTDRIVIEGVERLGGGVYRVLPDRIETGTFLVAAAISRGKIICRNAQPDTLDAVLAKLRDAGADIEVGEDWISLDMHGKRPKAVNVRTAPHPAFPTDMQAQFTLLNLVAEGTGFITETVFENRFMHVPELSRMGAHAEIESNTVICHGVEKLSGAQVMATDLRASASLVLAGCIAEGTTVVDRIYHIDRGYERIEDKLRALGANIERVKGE
In short: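 Enzyme preincubated with inhibitor 10 min at 37 °C before substrates were added. Reaction ran 30 min at 37 °C and was stopped with malachite green reagent (0.03% malachite green, 1.4% ammonium molybdate, 1.3 N HCl) for phosphate read-out.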

Escherichia coli [4] = test: Minimum inhibitory concentration against cell wall biosynthesis of Escherichia coli GC 4559; type: functional
In short: (§2)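 Broth microdilution per NCCLS M7-A3. Mueller–Hinton broth for staphylococci and enterococci, 2-fold serial dilutions of agent. Final inoculum 1–5 × 10^5 CFU/mL.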

Escherichia coli [5] = test: Minimum inhibitory concentration against cell wall biosynthesis of Escherichia coli GC 4560; type: functional
[6] = Minimum inhibitory concentration against cell wall biosynthesis of methicillin-susceptible Coagulase negative staphylococcus GC 646 (MSCNS); type: functional; in short: as §2
[7] = biological target: T1, UDP-N-acetylenolpyruvoylglucosamine reductase (Staphylococcus aureus, UniProt P61431); test: Inhibitory concentration against MurB enzyme in Staphylococcus aureus
T1 sequence (P61431 whole entry): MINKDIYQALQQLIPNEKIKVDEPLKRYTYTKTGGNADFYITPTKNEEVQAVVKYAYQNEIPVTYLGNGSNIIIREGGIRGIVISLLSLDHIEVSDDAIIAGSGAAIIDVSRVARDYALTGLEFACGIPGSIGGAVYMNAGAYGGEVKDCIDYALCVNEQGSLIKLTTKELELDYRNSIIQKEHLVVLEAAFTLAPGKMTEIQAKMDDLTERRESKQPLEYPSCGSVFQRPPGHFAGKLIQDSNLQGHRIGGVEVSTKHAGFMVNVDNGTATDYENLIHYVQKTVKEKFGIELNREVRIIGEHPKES
In short: (§3)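 Enzyme (20 nM) preincubated 20 min with inhibitor, then substrates added to final 50 µM EP-UNAG and 100 µM NADPH. Activity followed spectrophotometrically. At least six inhibitor concentrations between 1.5 and 50 µM per compound. IC50 from sigmoid Hill curve fit (0–100).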

Enterococcus faecalis [8] = test: Minimum inhibitory concentration against cell wall biosynthesis of vancomycin resistant Enterococcus faecalis GC 2242 (VRE); type: functional; in short: as §1
Enterococcus faecalis [9] = test: Minimum inhibitory concentration against cell wall biosynthesis of vancomycin susceptible (ATCC) Enterococcus faecalis GC 4555; type: functional; in short: as §2
Streptococcus pneumoniae [10] = test: Minimum inhibitory concentration against cell wall biosynthesis of penicillin resistant Streptococcus pneumoniae GC 1894 (PRSP) in the presence of 4% bovine serum albumin; type: functional
Staphylococcus aureus [11] = test: Minimum inhibitory concentration against cell wall biosynthesis of methicillin resistant Staphylococcus aureus GC 1131; type: functional; in short: as §1
[12] = biological target: T2, UDP-N-acetylenolpyruvoylglucosamine reductase (Escherichia coli K-12, UniProt P08373); test: Inhibitory concentration against MurB enzyme in Escherichia coli; in short: as §3
T2 sequence (P08373 whole entry): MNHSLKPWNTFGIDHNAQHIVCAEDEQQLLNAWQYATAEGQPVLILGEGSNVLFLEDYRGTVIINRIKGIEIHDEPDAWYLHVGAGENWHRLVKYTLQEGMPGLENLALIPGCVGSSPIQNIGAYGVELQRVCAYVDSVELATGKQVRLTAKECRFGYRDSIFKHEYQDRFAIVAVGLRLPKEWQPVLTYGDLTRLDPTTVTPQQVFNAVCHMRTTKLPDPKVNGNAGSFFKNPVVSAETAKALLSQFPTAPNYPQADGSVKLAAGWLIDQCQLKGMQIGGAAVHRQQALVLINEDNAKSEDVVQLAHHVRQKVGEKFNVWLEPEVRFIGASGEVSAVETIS

Escherichia coli [13] = test: Minimal inhibitory concentration against Escherichia coli GC 4560 was determined; type: functional; in short: as §2
Enterococcus faecalis [14] = test: Minimal inhibitory concentration against vancomycin susceptible Enterococcus faecalis was determined; Range = 25-50 uM; type: functional; in short: as §1
Staphylococcus aureus [15] = test: Minimal inhibitory concentration against methicillin resistant Staphylococcus aureus was determined; Range = 25-50 uM; type: functional; in short: as §1
Enterococcus faecalis [16] = test: Minimal inhibitory concentration against vancomycin resistant Enterococcus faecalis was determined; Range = 25-50 uM; type: functional; in short: as §1
Staphylococcus aureus [17] = test: Minimal inhibitory concentration against methicillin susceptible Staphylococcus aureus was determined; Range = 25-50 uM; type: functional; in short: as §1

SMILES	MIC (Streptococcus pneumoniae [1]) [µM]	MIC (Staphylococcus aureus [2]) [µM]	IC50 [3] [µM]	MIC (Escherichia coli [4]) [µM]	MIC (Escherichia coli [5]) [µM]	MIC [6] [µM]	IC50 [7] [µM]	MIC (Enterococcus faecalis [8]) [µM]	MIC (Enterococcus faecalis [9]) [µM]	MIC (Streptococcus pneumoniae [10]) [µM]	MIC (Staphylococcus aureus [11]) [µM]	IC50 [12] [µM]	MIC (Escherichia coli [13]) [µM]	MIC (Enterococcus faecalis [14]) [µM]	MIC (Staphylococcus aureus [15]) [µM]	MIC (Enterococcus faecalis [16]) [µM]	MIC (Staphylococcus aureus [17]) [µM]
O=C1N(c2ccc(Cl)cc2)N(c2ccc(Cl)cc2)C(=O)C1(CCCCCCc1ccccc1)CCCCCCc1ccccc1	100 (≈ 64.2 µg/mL)	200 (≈ 128 µg/mL)	9.9	> 200	> 200	> 200	8.2	200 (≈ 128 µg/mL)	> 200	> 200	> 200	7.2	–	–	–	–	–
O=C1C(Cc2ccc(Cl)cc2Cl)C(=O)N(c2ccc(Cl)cc2)N1c1ccc(Cl)cc1	12.5 (≈ 6 µg/mL)	50 (≈ 24 µg/mL)	> 50	> 200	100 (≈ 48 µg/mL)	50 (≈ 24 µg/mL)	29	50 (≈ 24 µg/mL)	100 (≈ 48 µg/mL)	> 200	50 (≈ 24 µg/mL)	11	–	–	–	–	–
O=C(CC1C(=O)N(c2ccc(Cl)cc2)N(c2ccc(Cl)cc2)C1=O)c1ccc(F)cc1	25 (≈ 11.4 µg/mL)	25 (≈ 11.4 µg/mL)	8.4	> 200	200 (≈ 91.5 µg/mL)	> 200	5.2	50 (≈ 22.9 µg/mL)	50 (≈ 22.9 µg/mL)	> 200	25 (≈ 11.4 µg/mL)	5.4	–	–	–	–	–
O=C(CCC1C(=O)N(c2ccc(Cl)cc2)N(c2ccc(Cl)cc2)C1=O)c1ccc(F)cc1	50 (≈ 23.6 µg/mL)	100 (≈ 47.1 µg/mL)	46.9	> 200	200 (≈ 94.3 µg/mL)	200 (≈ 94.3 µg/mL)	18	100 (≈ 47.1 µg/mL)	100 (≈ 47.1 µg/mL)	> 200	100 (≈ 47.1 µg/mL)	13	–	–	–	–	–
N#Cc1ccccc1-c1ccc(CC2C(=O)N(c3ccc(Cl)cc3)N(c3ccc(Cl)cc3)C2=O)cc1	–	6.25 (≈ 3.2 µg/mL)	> 50	> 200	25 (≈ 12.8 µg/mL)	6.25 (≈ 3.2 µg/mL)	12	–	25 (≈ 12.8 µg/mL)	–	–	11	25 (≈ 12.8 µg/mL)	–	–	–	–
O=C1C(CCOCc2ccccc2)C(=O)N(c2ccc(Cl)cc2)N1c1ccc(Cl)cc1	25 (≈ 11.4 µg/mL)	200 (≈ 91.1 µg/mL)	33.4	> 200	200 (≈ 91.1 µg/mL)	200 (≈ 91.1 µg/mL)	11	100 (≈ 45.5 µg/mL)	200 (≈ 91.1 µg/mL)	> 200	100 (≈ 45.5 µg/mL)	11	–	–	–	–	–
O=C(CC1(CC(=O)c2ccc(F)cc2F)C(=O)N(c2ccc(Cl)cc2)N(c2ccc(Cl)cc2)C1=O)c1ccc(F)cc1F	3.12 (≈ 1.96 µg/mL)	12.5 (≈ 7.87 µg/mL)	9.6	> 200	100 (≈ 62.9 µg/mL)	25 (≈ 15.7 µg/mL)	5.2	12.5 (≈ 7.87 µg/mL)	12.5 (≈ 7.87 µg/mL)	> 200	12.5 (≈ 7.87 µg/mL)	5.8	–	–	–	–	–
CCN(CCC1C(=O)N(c2ccc(Cl)cc2)N(c2ccc(Cl)cc2)C1=O)Cc1ccccc1	100 (≈ 48.2 µg/mL)	> 200	> 50	> 200	> 200	> 200	> 50	200 (≈ 96.5 µg/mL)	> 200	> 200	200 (≈ 96.5 µg/mL)	> 50	–	–	–	–	–
O=C(CCCC1C(=O)N(c2ccc(Cl)cc2)N(c2ccc(Cl)cc2)C1=O)c1ccc(F)cc1	12.5 (≈ 6.07 µg/mL)	50 (≈ 24.3 µg/mL)	32.4	> 200	200 (≈ 97.1 µg/mL)	100 (≈ 48.5 µg/mL)	11	50 (≈ 24.3 µg/mL)	50 (≈ 24.3 µg/mL)	> 200	50 (≈ 24.3 µg/mL)	10	–	–	–	–	–
O=C1N(c2ccc(Cl)cc2)N(c2ccc(Cl)cc2)C(=O)C1(CCOCc1ccccc1)CCOCc1ccccc1	12.5 (≈ 7.37 µg/mL)	100 (≈ 59 µg/mL)	20.1	> 200	200 (≈ 118 µg/mL)	200 (≈ 118 µg/mL)	7.5	50 (≈ 29.5 µg/mL)	25 (≈ 14.7 µg/mL)	> 200	100 (≈ 59 µg/mL)	7.2	–	–	–	–	–
O=C1C(CCCCCc2ccccc2)C(=O)N(c2ccc(Cl)cc2)N1c1ccc(Cl)cc1	25 (≈ 11.7 µg/mL)	100 (≈ 46.7 µg/mL)	42.3	> 200	> 200	> 200	32	200 (≈ 93.5 µg/mL)	100 (≈ 46.7 µg/mL)	> 200	200 (≈ 93.5 µg/mL)	10	–	–	–	–	–
O=C1C(CCCCCCc2ccccc2)C(=O)N(c2ccc(Cl)cc2)N1c1ccc(Cl)cc1	6.25 (≈ 3.01 µg/mL)	25 (≈ 12 µg/mL)	34.9	> 200	200 (≈ 96.3 µg/mL)	100 (≈ 48.1 µg/mL)	12	50 (≈ 24.1 µg/mL)	50 (≈ 24.1 µg/mL)	> 200	25 (≈ 12 µg/mL)	8.9	–	50 (≈ 24.1 µg/mL)	50 (≈ 24.1 µg/mL)	50 (≈ 24.1 µg/mL)	50 (≈ 24.1 µg/mL)
